In the library only some 4.6% were active in any assay of this set; here they are far more common.
NALP1 yeast inh – NALP1 inhibition; S. cerevisiae NALP1/ASC/caspase-1 growth, X-gal OD620, 72 h; inhibition, % at 10 µM; actives 0.61% (n = 280,000); AID 2071; in the data active means inhibition mostly above about 24%, no sharp cut-off; inactive means mostly below about 32%
ALR inh – human ALR oxidase inhibition via reduced H2O2; P55789; purified ALR, DTT oxidation, H2O2 HRP-luminol luminescence; inhibition, % (test concentration not listed); actives 3.8% (n = 290,000); AID 485317;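 active means mean replicate inhibition above about 79%, with every replicate also reaching it, limit read from the data; inconclusive means only one of the two criteria met; inactive means mean below limit and not every replicate reaching it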
Target sequence (P55789 whole entry, looked up): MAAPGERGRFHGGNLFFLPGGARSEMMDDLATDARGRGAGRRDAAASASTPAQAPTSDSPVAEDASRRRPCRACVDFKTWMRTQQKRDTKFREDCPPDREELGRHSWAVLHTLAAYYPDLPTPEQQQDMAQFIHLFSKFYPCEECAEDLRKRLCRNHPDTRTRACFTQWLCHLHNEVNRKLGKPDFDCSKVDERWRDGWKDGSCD
Pemphigus Ab inh – human desmoglein-3 autoantibody binding inhibition; DSG3-coupled beads, scFv-anti-DSG3-GFP binding, flow cytometry; hits give low values; binding (percent of control), % at 10 µM; actives 0.48% (n = 310,000);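 active means binding more than 3 SD below its plate's average and above zero; inconclusive means below that plate limit but binding exactly zero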;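 further: hits lower antibody fragment binding to DSG3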
PolyA inh – yeast polyadenylation inhibition; S. cerevisiae SKY197-pL101 polyadenylation reporter, beta-gal luminescence; efflux-impaired pdr1/pdr3 knockout yeast; score 100 = 6 SD above DMSO; activity score, % at 12 µM; actives 0.02% (n = 300,000); AID 1875;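 active means lowest replicate activity score at least 50, where 100 means six control SD above control mean; inconclusive means lowest score under 50 but half or more replicates reach 50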;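 further: yeast exposed to compound for 9 h at 30 °C; higher score means more reporter readthrough which indicates perturbed polyadenylation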
Arrestin-AP2 inh – human beta-arrestin and AP2 interaction inhibition. actives 0.31% (n = 340,000). inhibition, % at 10 µM. AID 504490. FITC-arrestin peptide / GST-AP2 beads, flow cytometry; AP2 beta2 appendage carries R879A mutation;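 active means inhibition above a set limit, near 3 SD of compounds lacking own fluorescence, cut at about 54% in these data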;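 further: plate controls were DMSO wells for no effect and 5 µM unlabelled arrestin peptide for full effect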
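System: GST-AP2 R879A bound to glutathione beads, E. coli-expressed. Also added: 50 nM FITC-arrestin peptide. Schedule: compound with beads 12 min RT, then probe 1 h RT. Signal: bead flow cytometry, FITC channel. Read-out basis: percent response.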
NLRP3 yeast inh – NALP3 inhibition in yeast; AID 2825; Yeast reconstituted NLRP3/ASC/caspase-1, beta-gal luminescence, 24 h; actives 0.39% (n = 330,000); inhibition, % at 10 µM;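 active means inhibition of 50% or more; inactive means inhibition below 50%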;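 further: plate controls were induced DMSO wells for no effect and uninduced yeast grown without galactose for full effect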
* = called active by the depositor; ? = inconclusive; nt = not tested or not shown.

SMILES | NALP1 yeast inh | ALR inh | Pemphigus Ab inh | PolyA inh | Arrestin-AP2 inh | NLRP3 yeast inh
COc1ccc(C(=O)C2CCN(C(=S)NCCc3ccc(OC)c(OC)c3)CC2)cc1 | 6.9 | -10.3 | -9.4* | -2.8 | -7.9 | 22.9
CC(=O)C1=C(O)C(=O)N(Cc2ccccc2)C1c1ccc(N(C)C)cc1 (configuration not stated) | 7.4 | 95.7* | 105.4 | 0.3 | 53.4 | 22.7
CCOc1ccc(S(=O)(=O)NCCC(=O)NCCOc2ccccc2OC)cc1 | nt | nt | 105.1 | 13.9 | -1.6 | 9.8
N#Cc1ccccc1NC(=O)COC(=O)c1ccc(F)cc1F | -1.3 | nt | 91.5 | 14.3 | 21.9 | -0.3
CC1CCc2nc(NC(=O)C3CCCO3)sc2C1 (configuration not stated) | 32.9* | -51.1 | 108.0 | -16.7 | 16.4 | 10.6
O=[N+]([O-])c1cccc(Cl)c1NCCNc1ncc(C(F)(F)F)cc1Cl | 14.3 | 99.8* | 115.0 | 11.3 | 4.7 | 22.6
NS(=O)(=O)c1cccc(C(=O)N2CCCc3ccccc32)c1 | nt | nt | 97.3 | nt | nt | nt
O=C(O/N=C1\CCS(=O)(=O)c2sccc21)c1c(F)cccc1F | -20.6 | 0.9 | 101.2 | -9.5 | 26.4 | -7.7
Cc1ccccc1S(=O)(=O)NNC(=O)C(=O)NNc1ccccn1 | 31.4 | 99.5* | 101.4 | 0.6 | 5.1 | 6.2
Cc1cccc(NC(=O)C(=O)NCC2CCCN2S(=O)(=O)c2ccccc2)c1 (configuration not stated) | nt | -1.0 | 108.5 | 11.5 | -3.2 | 21.3
CC(C)(C)OC(=O)NCCc1nnc(SCc2ccccc2Cl)o1 | 13.0 | -4.9 | 103.4 | 8.6 | -4.2 | 19.7
CCN(CC)c1ccc(CN(C(=O)c2cc(OC)c(OC)c(OC)c2)C2CCS(=O)(=O)C2)cc1 (configuration not stated) | -9.8 | 93.7* | 99.5 | -11.9 | 0.6 | 6.7
Cn1c(N)c(C(=O)COC(=O)c2ccc([N+](=O)[O-])o2)c(=O)n(C)c1=O | 8.5 | nt | 102.3 | -0.7 | -24.5 | 1.1
COc1ccc(/C=N/N2CCN(C)CC2)cc1O | nt | 98.8* | 106.7 | -10.1 | -2.1 | -38.9
C[n+]1c2n(c3ccccc31)N=C(c1ccccc1)CS2 | -7.5 | 89.0* | 92.4 | 3.7 | 52.5 | 12.3
COCCn1c(SCC(=O)NC(C)c2ccc(F)cc2)nc2ccccc21 (configuration not stated) | 14.1 | -2.8 | nt | 22.9 | 7.2 | 9.9
COc1cc(Cl)c(C)cc1NC(=O)CC1SC(N2CCOCC2)=NC1=O (configuration not stated) | nt | nt | nt | nt | -4.7 | 0.8
O=C(NCc1ccco1)c1ccc(COc2ccccc2Cl)cc1 | 6.4 | 99.3* | 102.1 | -0.1 | 15.9 | 21.9
CCn1c(SCc2ccc(C(=O)Nc3nccs3)cc2)nnc1-c1ccc(N)cc1 | 14.4 | 82.5* | 105.1 | 3.3 | -0.9 | 12.1
Cc1c(Cl)cccc1NC(=O)Nc1ccccc1C(N)=O | -1.8 | -14.8 | 103.0 | 19.2 | -1.4 | -15.9
COc1ccc(C2C3=C(N=C4SCC(=O)N42)c2ccccc2CC3)cc1OC (configuration not stated) | 4.9 | -12.8 | 97.7 | 5.7 | 1.3 | -0.6
CCN(CCCNC(=O)CCNC(=O)Cn1cnc2ccccc2c1=O)c1cccc(C)c1 | 24.6 | 99.3* | nt | -2.6 | 9.4 | 9.3
CC(C)CN(CC(C)C)c1nn[nH]n1 | nt | nt | 85.6* | nt | 3.7 | nt
Cc1cccc(NC(=O)CCNS(=O)(=O)c2cc(Br)cnc2N)c1C | 5.5 | 5.3 | 99.8 | 10.8 | 1.9 | 5.0
CCCCc1cc(=O)oc2c(CN(C)C)c(O)ccc12 | 32.6 | 93.8* | 115.7 | 22.7 | -2.4 | -6.1
Cc1c(NC(=O)c2ccc(C(=O)Nc3c(C)n(C)n(-c4ccccc4)c3=O)cc2)c(=O)n(-c2ccccc2)n1C | 16.3 | -21.2 | 117.2 | 7.5 | 7.3 | 6.1
